The source made the active and inactive calls. The calls are words filed in the database; no cut-off is given here.

Experiment [1] concerns the target T1, GABA-A receptor; alpha-1/beta-2/gamma-2 (Homo sapiens) (UniProt P14867+P47870+P18507). Kind of experiment: Antagonist at human recombinant GABA-A alpha1beta2gamma2L receptor expressed in Xenopus laevis oocytes assessed as blockade of diazepam-induced potentiation of GABA-induced chloride current at 10 uM incubated 60 seconds before addition of GABA measured after 30 seconds at holding potential -70 mV by two-microelectrode voltage clamp technique. Particulars: Oocyte. Type of experiment: functional, cell-based. In short, it runs like this:
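Oocytes expressing human α1β2γ2L, α2β1γ2L or α5β2γ2L receptors were clamped at −70 mV. Compound at 10 μM was tested against the enhancement of the GABA EC10 response by 1.0 μM diazepam, with 60 s preapplication and 30 s coapplication. The response was expressed as percent potentiation, from 2–3 oocytes.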

Experiment [2] addresses T2, GABA A receptor alpha-1/beta-1/gamma-2 (Homo sapiens) (UniProt P14867+P18507+P18505). Kind of experiment: Antagonist at human recombinant GABA-A alpha1beta1gamma2L receptor expressed in Xenopus laevis oocytes assessed as blockade of diazepam-induced potentiation of GABA-induced chloride current at 10 uM incubated 60 seconds before addition of GABA measured after 30 seconds at holding potential -70 mV by two-microelectrode voltage clamp technique. Type of experiment: functional, cell-based. Particulars: Oocyte.

For a further experiment, the species on record is Homo sapiens. Put plainly: Ratio of Ki for central benzodiazepine receptor in human cortical membrane to Ki for central benzodiazepine receptor in human cortical membrane in presence of 50 uM GABA. Type of experiment: cell membranes.
Experiment [3] deals with T3, GABA A receptor alpha-2/beta-2/gamma-2 (Homo sapiens, UniProt P18507+P47869+P47870).
T3 sequence (P47870 whole entry): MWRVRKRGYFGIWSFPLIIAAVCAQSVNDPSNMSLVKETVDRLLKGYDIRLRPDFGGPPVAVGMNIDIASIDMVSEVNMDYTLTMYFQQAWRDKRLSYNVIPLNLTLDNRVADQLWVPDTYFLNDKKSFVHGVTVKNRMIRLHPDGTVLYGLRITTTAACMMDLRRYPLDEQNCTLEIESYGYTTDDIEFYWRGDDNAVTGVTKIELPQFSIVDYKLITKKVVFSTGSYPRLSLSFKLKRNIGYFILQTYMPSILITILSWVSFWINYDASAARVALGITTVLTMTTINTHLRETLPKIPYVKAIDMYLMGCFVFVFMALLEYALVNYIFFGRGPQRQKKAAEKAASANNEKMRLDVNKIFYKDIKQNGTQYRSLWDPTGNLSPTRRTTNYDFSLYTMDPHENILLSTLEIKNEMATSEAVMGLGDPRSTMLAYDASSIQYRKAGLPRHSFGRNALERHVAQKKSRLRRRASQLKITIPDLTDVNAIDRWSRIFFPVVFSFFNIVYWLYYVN
T3 sequence (P18507 whole entry): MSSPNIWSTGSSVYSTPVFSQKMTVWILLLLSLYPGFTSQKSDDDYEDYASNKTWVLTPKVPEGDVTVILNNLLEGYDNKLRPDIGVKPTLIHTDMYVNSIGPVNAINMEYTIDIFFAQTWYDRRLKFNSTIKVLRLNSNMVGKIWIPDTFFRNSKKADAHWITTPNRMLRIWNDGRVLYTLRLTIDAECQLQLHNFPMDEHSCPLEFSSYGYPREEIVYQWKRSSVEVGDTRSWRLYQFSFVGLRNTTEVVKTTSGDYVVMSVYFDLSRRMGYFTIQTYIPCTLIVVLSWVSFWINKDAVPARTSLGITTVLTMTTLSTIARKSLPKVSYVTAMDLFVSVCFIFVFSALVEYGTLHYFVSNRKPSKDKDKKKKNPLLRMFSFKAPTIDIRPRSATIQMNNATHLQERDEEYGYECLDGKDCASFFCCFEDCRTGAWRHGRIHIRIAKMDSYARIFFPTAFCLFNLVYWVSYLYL
T3 sequence (P47869 whole entry): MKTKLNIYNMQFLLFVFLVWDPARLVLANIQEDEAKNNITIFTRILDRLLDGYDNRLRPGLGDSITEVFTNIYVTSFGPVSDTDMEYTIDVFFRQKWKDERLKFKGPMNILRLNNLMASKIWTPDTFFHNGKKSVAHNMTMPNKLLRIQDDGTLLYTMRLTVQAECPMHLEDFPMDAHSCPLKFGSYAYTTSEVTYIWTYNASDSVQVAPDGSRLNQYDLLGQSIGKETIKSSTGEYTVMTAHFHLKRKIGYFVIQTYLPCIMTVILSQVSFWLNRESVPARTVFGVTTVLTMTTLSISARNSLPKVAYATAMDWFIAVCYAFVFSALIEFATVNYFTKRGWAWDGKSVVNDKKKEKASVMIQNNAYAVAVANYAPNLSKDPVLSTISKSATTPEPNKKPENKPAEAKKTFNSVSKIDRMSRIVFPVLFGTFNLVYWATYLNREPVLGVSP
Put plainly: Displacement of [3H]flumazenil from human recombinant GABA-A alpha2beta2gamma2L receptor expressed in HEK293 cells. The format is cell-based. In short, it runs like this:
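Membranes came from stably transfected HEK293 lines expressing α2β2γ2 or α5β3γ2, grown in MEM/EBSS with 10% FCS at 37 C, and were resuspended in 10 mM potassium phosphate pH 7.4 with 100 mM KCl. […] At least six concentrations were tested, DMSO ≤1%. Ki was obtained by Cheng–Prusoff from n = 3 experiments run in triplicate.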

In experiment [4] the target is T1, GABA-A receptor; alpha-1/beta-2/gamma-2 (Homo sapiens). Kind of experiment: Modulation of human recombinant GABA-A alpha1beta2gamma2L receptor expressed in Xenopus laevis oocytes assessed as effect on GABA-induced chloride current at 10 uM incubated 60 seconds before addition of GABA measured after 30 seconds at holding potential -70 mV by two-microelectrode voltage clamp technique relative to control. The format is cell-based. Particulars: Oocyte.

The next experiment has as its system Oocyte. Kind of experiment: Modulation of human recombinant GABA-A alpha5beta2gamma2L receptor expressed in Xenopus laevis oocytes assessed as effect on GABA-induced chloride current at 1 uM incubated 60 seconds before addition of GABA measured after 30 seconds at holding potential -70 mV by two-microelectrode voltage clamp technique relative to control. Type of experiment: cell-based.

Experiment [5] is described as follows: Displacement of [3H]flumazenil from central benzodiazepine receptor in human cortical membrane after 90 mins by beta liquid scintillation counting. The format is cell membranes. Background: Displacement assays read how much labelled ligand stays bound in the presence of the test substance.
The target of experiment [6] is T2, GABA A receptor alpha-1/beta-1/gamma-2 (Homo sapiens). Kind of experiment: Modulation of human recombinant GABA-A alpha1beta1gamma2L receptor expressed in Xenopus laevis oocytes assessed as effect on GABA-induced chloride current at 10 uM incubated 60 seconds before addition of GABA measured after 30 seconds at holding potential -70 mV by two-microelectrode voltage clamp technique relative to control. Type of experiment: cell-based. Particulars: Oocyte.

Experiment [7] in a line: Displacement of [3H]flumazenil from central benzodiazepine receptor in bovine cortical membrane after 90 mins by beta liquid scintillation counting. Type of experiment: cell membranes, Bos taurus. In short, it runs like this:
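At least six concentrations spanning 3 log units were tested in 2% DMSO. Ki was obtained by Cheng–Prusoff (Kd 0.85 nM bovine, 0.91 nM human), mean of three determinations.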

For another experiment, the species on record is Bos taurus. Put plainly: Ratio of Ki for central benzodiazepine receptor in bovine cortical membrane to Ki for central benzodiazepine receptor in bovine cortical membrane in presence of 50 uM GABA. The format is cell membranes.
The target of experiment [8] is T2, GABA A receptor alpha-1/beta-1/gamma-2 (Homo sapiens). Kind of experiment: Modulation of human recombinant GABA-A alpha1beta1gamma2L receptor expressed in Xenopus laevis oocytes assessed as effect on GABA-induced chloride current at 1 uM incubated 60 seconds before addition of GABA measured after 30 seconds at holding potential -70 mV by two-microelectrode voltage clamp technique relative to control. The format is cell-based. Particulars: Oocyte.

One may read the Ki as the dissociation constant of the complex between target and ligand, obtained from inhibition or displacement. For the molecule `CCOC(=O)c1ncn2c1CN=C(c1ccc(C)cc1)c1ccccc1-2`, the outcome in experiment [1] and in experiment [2] was Active. Further, the Ratio Ki in the experiment filed under Homo sapiens is 1.1; in the experiment filed under Bos taurus, 0.97. Also, the Ki came to 105 nM in [3], 18.5 nM in experiment [5] and 11.4 nM in [7]. Moreover, the Activity was -4% in [4], -4% with Oocyte, 8.3% in experiment [6] and 0% in [8].
`CCOC(=O)c1ncn2c1CN=C(c1ccc(F)cc1)c1cc(F)ccc1-2`: the result in [1] and in [2] was Active. In addition, the results for the Ratio Ki in the experiment filed under Homo sapiens and in the experiment filed under Bos taurus were 1.05 and 1, respectively. Besides, the results for the Ki in [3], in experiment [5] and in experiment [7] were 60 nM, 22.3 nM and 10.9 nM, respectively. For the same molecule, the Activity in experiment [4] is 12%; in the experiment with Oocyte, -1%; in experiment [6], 6.5%; in experiment [8] it was -7.5%.

These data come from ChEMBL document CHEMBL2169854, “New insight into the central benzodiazepine receptor-ligand interactions: design, synthesis, biological evaluation, and molecular modeling of 3-substituted 6-phenyl-4H-imidazo[1,5-a][1,4]benzodiazepines and related compounds” (J Med Chem, 2011).
